Source: ChEMBL document CHEMBL2169817, “Development of novel bisphosphonate prodrugs of doxorubicin for targeting bone metastases that are cleaved pH dependently or by cathepsin B: synthesis, cleavage properties, and binding properties to hydroxyapatite as well as bone matrix” (J Med Chem, 2012)
Calls of active or inactive are those of the source. The calls are words filed in the database; no cut-off is given here.

Key:
[1] = Prodrug conversion assessed as doxorubicin formation by HPLC analysis at pH 5 in presence of cathepsin B; assay type: physicochemical
Method in brief: (§1)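 Prodrug stock (1.5 mM) mixed with human liver cathepsin B (0.4 mg/mL, 23.8 U/mg) in 50 mM sodium acetate, 100 mM NaCl, 4 mM EDTA, 8 mM L-cysteine at pH 5.0 or 6.0. Incubated at 37 °C. Aliquots taken at 5–120 min and analysed by gradient C18 RP-HPLC. Control at pH 5.0 omitted the enzyme.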

Plasma [2] = assay: Stability in human plasma assessed as anthracycline derivative formation over 6 hrs by HPLC analysis; assay type: ADME, cell-free
Method in brief: (§2)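 Prodrug stock (3 mM in 10 mM sodium phosphate, 0.15 M NaCl, pH 7.4) added to EDTA-anticoagulated plasma from healthy volunteers, final 600 μM. Incubated at 37 °C for 0, 0.5, 1, 3 and 6 h. Samples centrifuged; supernatant analysed by C18 RP-HPLC with detection at 495 nm.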

Hydroxyapatite [3] = assay: Binding affinity to bone mineral hydroxyapatite at pH 6 at 300 uM after 1 hr by photometric analysis
Method in brief: (§3)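 Compound diluted to 300 μM (checked by absorbance at 495 nm, ε 10650 M⁻¹ cm⁻¹) in 4 mM sodium phosphate, 150 mM NaCl at pH 6.0 or 7.4. Hydroxyapatite (30 equiv) added, stirred at 37 °C. Parallel solution without HA as control. Centrifuged at 0–6 h and 20 h; supernatant A495 read. Mean of three measurements. % bound = (conc without HA − conc with HA)/conc without HA × 100.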

[4] = Toxicity in iv dosed Balb/c nude mouse administered as doxorubicin equivalents once a week for 3 weeks; assay type: organism-based; conditions: in vivo
Method in brief: (§4)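 Female Balb/C nude mice, five weeks old, about 20 g, three per group. Prodrug dissolved at 3.4 mM in sterile 10 mM sodium phosphate/sodium chloride buffer, pH 7.4. Given i.v. once weekly for three weeks at 8, 16 or 24 mg/kg doxorubicin equivalents. Behaviour and welfare checked daily, body weight every two days, observation over four weeks.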

Plasma [5] = assay: Stability in human plasma assessed as doxorubicin formation over 6 hrs by HPLC analysis; assay type: ADME, cell-free; method in brief: as §2
Bos taurus = organism: Bos taurus; assay: Binding affinity to bovine bone matrix at pH 7.4 at 300 uM after 4 hrs by spectrophotometric analysis
Method in brief: (§5)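 Cortical bovine backbone bone cut into 6×4×1 mm pieces, washed with water and absolute ethanol, dried. About 50 mg bone stirred at 37 °C with 300 μM prodrug in 4 mM Na₂HPO₄, 150 mM NaCl, pH 6.0 or 7.4. Control without bone. Centrifuged, supernatant A495 read. % bound = (conc without bone − conc with bone)/conc without bone × 100.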

Mus musculus [6] = assay: Toxicity in Balb/c nude mouse assessed as anemia at 24 mg/kg, iv of doxorubicin equivalents administered once a week on days 7, 14 and 21 measured 13 days post-last dose; assay type: organism-based; design: dose 24 mg/kg, route intravenous; conditions: in vivo, 312 h; method in brief: as §4
Mus musculus [7] = assay: Toxicity in Balb/c nude mouse assessed as change in body weight at 24 mg/kg, iv of doxorubicin equivalents administered once a week on days 7, 14 and 21; assay type: organism-based; design: dose 24 mg/kg, route intravenous; conditions: in vivo; method in brief: as §4
Hydroxyapatite [8] = assay: Binding affinity to bone mineral hydroxyapatite at pH 7.4 at 300 uM after 1 hr by photometric analysis; method in brief: as §3
Mus musculus [9] = assay: Toxicity in Balb/c nude mouse assessed as adverse effects at 16 mg/kg, iv of doxorubicin equivalents administered once a week on days 7, 14 and 21; assay type: organism-based; design: dose 16 mg/kg, route intravenous; conditions: in vivo; method in brief: as §4
Mus musculus [10] = assay: Toxicity in Balb/c nude mouse assessed as adverse effects at 24 mg/kg, iv of doxorubicin equivalents administered once a week on days 7, 14 and 21; assay type: organism-based; design: dose 24 mg/kg, route intravenous; conditions: in vivo; method in brief: as §4
Mus musculus [11] = assay: Toxicity in Balb/c nude mouse assessed as weight loss at 8 mg/kg, iv of doxorubicin equivalents administered once a week on days 0, 7 and 14 measured after 1 week; assay type: organism-based; design: dose 8 mg/kg, route intravenous; conditions: in vivo, 168 h; method in brief: as §4
Hydroxyapatite [12] = assay: Binding affinity to bone mineral hydroxyapatite at pH 7.4 at 300 uM after 5 hrs by photometric analysis; method in brief: as §3
[13] = Prodrug conversion assessed as doxorubicin formation at pH 5.5 at 600 uM by HPLC analysis; assay type: physicochemical; conditions: pH 5.5, 600 µM; TDE = time-dependent effect
Method in brief: (§6)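 Prodrug at a final 2.4 mM in 4 mM sodium phosphate, 150 mM NaCl (pH 7.4), brought to pH 5.5 with 50 mM sodium acetate (pH 4.5). Held at room temperature; samples diluted to 600 μM and analysed by isocratic C18 HPLC (30% CH₃CN/10 mM phosphate pH 7.8) at 5–300 min.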

[14] = Half life of the compound at pH 5.5 at 600 uM by HPLC analysis; assay type: physicochemical; method in brief: as §6
[15] = Binding affinity to bovine bone matrix at pH 6 at 300 uM after 4 hrs by spectrophotometric analysis; assay type: ADME, Bos taurus; conditions: cattle, pH 6, 4 h; method in brief: as §5
Mus musculus [16] = assay: Toxicity in Balb/c nude mouse assessed as adverse effects at 8 mg/kg, iv of doxorubicin equivalents administered once a week on days 0, 7 and 14 measured after 1 week; assay type: organism-based; design: dose 8 mg/kg, route intravenous; conditions: in vivo, 168 h; method in brief: as §4
Mus musculus [17] = assay: Toxicity in Balb/c nude mouse assessed as mortality at 24 mg/kg, iv of doxorubicin equivalents administered once a week on days 7, 14 and 21 measured 13 days post-last dose; assay type: organism-based; design: dose 24 mg/kg, route intravenous; conditions: in vivo, 312 h; method in brief: as §4
[18] = Half life of the compound by HPLC analysis at pH 5 in presence of cathepsin B; assay type: physicochemical; method in brief: as §1
Mus musculus [19] = assay: Toxicity in Balb/c nude mouse assessed as mortality at 16 mg/kg, iv of doxorubicin equivalents measured on day 7; assay type: organism-based; design: dose 16 mg/kg, route intravenous; conditions: in vivo; method in brief: as §4
[20] = Prodrug conversion assessed as doxorubicin formation after 40 mins by HPLC analysis at pH 6 in presence of cathepsin B; assay type: physicochemical; conditions: pH 6, 40 min; method in brief: as §1
Mus musculus [21] = assay: Toxicity in Balb/c nude mouse assessed as mortality at 24 mg/kg, iv of doxorubicin equivalents measured on day 7; assay type: organism-based; design: dose 24 mg/kg, route intravenous; conditions: in vivo; method in brief: as §4
[22] = […] by HPLC analysis at pH 5 in absence of cathepsin B; assay type: physicochemical; conditions: buffer
Hydroxyapatite [23] = assay: Binding affinity to bone mineral hydroxyapatite at pH 7.4 at 300 uM after 24 hrs by photometric analysis
Hydroxyapatite [24] = assay: Binding affinity to bone mineral hydroxyapatite at pH 6 at 300 uM up to 24 hrs by photometric analysis; method in brief: as §3
[25] = Prodrug conversion assessed as doxorubicin formation after 120 mins by HPLC analysis at pH 5 in presence of cathepsin B; assay type: physicochemical; conditions: pH 5, 2 h; method in brief: as §1
Hydroxyapatite [26] = assay: Binding affinity to bone mineral hydroxyapatite at pH 7.4 at 300 uM by photometric analysis
Method in brief: (§7)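 Test compound at 300 μM in 4 mM sodium phosphate with 150 mM NaCl, at pH 6.0 or pH 7.4, concentration checked by absorbance at 495 nm. Hydroxyapatite powder (30 equiv) added, stirred, incubated at 37 °C, with a matching sample without hydroxyapatite as control. Centrifuged at 0–6 h and 20 h. Supernatant A495 read (ε 10650 M⁻¹ cm⁻¹). % bound = (no-HA − HA conc)/no-HA conc × 100. Mean of three measurements.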

Hydroxyapatite [27] = assay: Binding affinity to bone mineral hydroxyapatite at pH 6 at 300 uM by photometric analysis; method in brief: as §7

In the case of COc1cccc2c1C(=O)c1c(O)c3c(c(O)c1C2=O)C[C@@](O)(C(=O)CO)C[C@@H]3O[C@H]1C[C@H](NC(=O)OCc2ccc(NC(=O)[C@H](CCCCN)NC(=O)[C@H](Cc3ccccc3)NC(=O)CCCCCN3C(=O)CC(SCCCSCC(P(=O)([O-])[O-])P(=O)([O-])[O-])C3=O)cc2)[C@H](O)[C@H](C)O1.O=C(O)C(F)(F)F.[Na+].[Na+].[Na+].[Na+] (some centres not stated), the Drug metabolism [1] is reported as “Active”.

For COc1cccc2c1C(=O)c1c(O)c3c(c(O)c1C2=O)C[C@@](O)(/C(CO)=N/NC(=O)CCCCCN1C(=O)CC(SCCCSCC(P(=O)(O)O)P(=O)(O)O)C1=O)C[C@@H]3O[C@H]1C[C@H](N)[C@H](O)[C@H](C)O1.Cl.N.N.N.N (some centres not stated), the Drug metabolism (Plasma [2]) was “Active”, the Activity (Hydroxyapatite [3]) was 65% and the MTD at 504 h [4] was 24 mg/kg. For the same compound, the Drug metabolism (Plasma [5]) was “Active”, the Activity (Bos taurus) was 50% and the Activity (Mus musculus [6]) was “Toxic”. For the same compound, the Activity (Mus musculus [7]) was “Non-toxic”, the Activity (Hydroxyapatite [8]) was 50% and the Activity (Mus musculus [9]) was “Non-toxic”. The Activity (Mus musculus [10]) was “Non-toxic”, the Activity (Mus musculus [11]) was “Non-toxic” and the Activity (Hydroxyapatite [12]) was 80%. The Drug metabolism [13] was “tde”, the half-life at 600 µM [14] was 2.5 h and the Activity [15] was 80%. For the same compound, the Activity (Mus musculus [16]) was “Non-toxic” and the Activity (Mus musculus [17]) was “Toxic”.

With COc1cccc2c1C(=O)c1c(O)c3c(c(O)c1C2=O)C[C@@](O)(C(=O)CO)C[C@@H]3O[C@H]1C[C@H](NC(=O)OCc2ccc(NC(=O)[C@H](C)NC(=O)[C@@H](NC(=O)CCCCCN3C(=O)CC(SCCCSCC(P(=O)(O)O)P(=O)(O)O)C3=O)C(C)C)cc2)[C@H](O)[C@H](C)O1.N.N.N.N (some centres not stated) the half-life [18] was 0.75 h, the Activity (Mus musculus [19]) was “Toxic” and the Drug metabolism [1] was “Active”. The Drug metabolism [20] was “Active”, the Stability (Plasma [2]) was “Stable” and the Activity (Hydroxyapatite [3]) was 65%. The MTD at 504 h [4] was 8 mg/kg, the Stability (Plasma [5]) was “Stable” and the Activity (Bos taurus) was 50%. The Activity (Mus musculus [21]) was “Toxic”, the Stability [22] was “Stable” and the Activity (Hydroxyapatite [23]) was 100%. For the same compound, the Activity (Hydroxyapatite [8]) was 50%, the Activity (Hydroxyapatite [24]) was 90% and the Activity (Mus musculus [11]) was “Non-toxic”. For the same compound, the Activity (Hydroxyapatite [12]) was 90%, the Activity [15] was 80% and the Drug metabolism [25] was “Active”. For the same compound, the Activity (Mus musculus [16]) was “Non-toxic”.

In the case of COc1cccc2c1C(=O)c1c(O)c3c(c(O)c1C2=O)C[C@@](O)(C(=O)CO)C[C@@H]3O[C@H]1C[C@H](N)[C@H](O)[C@H](C)O1 [DOXORUBICIN], the MTD at 504 h [4] is reported as 8 mg/kg, the Activity (Hydroxyapatite [26]) is reported as “inactive” and the Activity (Bos taurus) is reported as “inactive”. The Activity (Hydroxyapatite [27]) was “inactive” and the Activity [15] was “Not Active”.
